# This excerpt belongs to a sample that is enriched for hits.
# S1P4 antagonist: human S1P4 receptor antagonism. O95977. AID 1510. 0.26% of 220,000 active. inhibition, % at 4.98 µM. S1P4-expressing cells, antagonist mode, reporter read-out; in the data active = inhibition above about 29%
# S1P4 agonist: agonists of human S1P4 receptor; O95977; S1P4-expressing cell line, agonist reporter assay; activation, % at 4.98 µM; 0.35% of 220,000 active; AID 1509; in the data active = activation above about 11%
# Mdm2 ligase inh: inhibitors of human Mdm2 E3 ubiquitin ligase | signal enhancement, % at 5 µM | cell-based MDM2 ubiquitination luciferase reporter, 2 h; 0 = plate control, 100 = twice control, blank-subtracted | Q00987 | 0.11% of 210,000 active | AID 1230;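 active = signal enhancement of 30% or more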;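 also: luminescence tracks abundance of the self-degrading MDM2-luciferase fusion protein; higher signal means inhibition of MDM2 E3 ligase activity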
#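 System: stable MDM2–luciferase fusion reporter cells / Input: 2000 cells seeded into each well / Schedule: 4 h settle plus 2 h compound, 37 °C / Compound: single-point 5 µM / Buffer or medium: cells held in DMEM / Benchmarks: control and blank well means / Evaluation: percent signal gain over controls, blank-subtracted / Measured by: luciferase luminescence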
# S1P3 antag: blocks the human S1P3 receptor | inhibition, % at 4.98 µM | 0.27% of 170,000 active | CHO S1P3 NFAT-BLA reporter, FRET fluorescence, antagonist mode;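 active = inhibition above the plate cutoff, the mean inhibition of test wells on that plate plus 3 SD, cut at about 28% in these data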;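 also: cells challenged with S1P at its EC80 of 0.8 µM; blue over green emission ratio from cleaved BLA substrate after 4 h stimulation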
# L major viab: Leishmania major promastigote growth inhibition; 9% of 200,000 active; inhibition, % at 10 µM; Leishmania major promastigotes, resazurin fluorescence viability; AID 1063; in the data active = inhibition above about 50%;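 also: promastigotes grown with compound for 44 hours at 28 °C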
# L major 1uM: L. major promastigote growth inhibition, 1 uM repeat; resazurin fluorescence, 48 h; 13% of 1,100 active; shares compounds with L major viab; inhibition, % at 1 µM; AID 1258;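 active = inhibition above about 50% in both repeat tests, limit read from the data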
# S1P4 ag conf: confirmation of human S1P4 receptor agonists; shares compounds with S1P4 agonist; S1P4 agonist cell-based reporter assay; activation, % at 4.98 µM; 7% of 740 active; in the data active = activation above about 12%
# S1P1 agonist: human S1P1 agonism as S1P4 agonist counter-screen; shares compounds with S1P4 agonist; S1P1 agonist cell-based assay, activation; activation, % at 4.98 µM; 4% of 740 active; in the data active = activation above about 21%
# Target sequence (P21453 whole entry, looked up): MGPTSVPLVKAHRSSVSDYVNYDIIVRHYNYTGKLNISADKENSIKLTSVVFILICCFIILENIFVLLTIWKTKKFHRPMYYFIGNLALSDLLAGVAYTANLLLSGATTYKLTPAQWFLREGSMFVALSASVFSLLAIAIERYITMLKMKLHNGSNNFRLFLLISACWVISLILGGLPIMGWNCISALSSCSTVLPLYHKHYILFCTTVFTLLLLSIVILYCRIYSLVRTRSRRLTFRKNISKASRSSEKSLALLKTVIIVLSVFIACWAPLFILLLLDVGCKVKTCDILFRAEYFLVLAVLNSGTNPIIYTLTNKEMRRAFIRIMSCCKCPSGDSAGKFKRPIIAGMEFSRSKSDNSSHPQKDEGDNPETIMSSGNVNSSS
# S1P4 antag cf: human S1P4 antagonism, confirmation; S1P4-expressing cell line, antagonist mode, reporter read-out; AID 1524; 71% of 520 active; shares compounds with S1P4 antagonist; inhibition, % at 4.98 µM; in the data active = inhibition above about 30%
# S1P1 antag: blocks human S1P1, counter-screen for S1P4 antagonists | shares compounds with S1P4 antagonist | cell-based S1P1 antagonist counterscreen, inhibition | inhibition, % at 4.98 µM | 37% of 520 active; in the data active = inhibition above about 40%;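 also: receptor stimulated with S1P near its EC80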
# Hits are given with their value; – = inactive; · = no result shown.
SMILES,S1P4 antagonist,S1P4 agonist,Mdm2 ligase inh,S1P3 antag,L major viab,S1P4 ag conf,S1P1 agonist,others
Cc1cccc(C)c1NC(=O)COC(=O)c1nonc1N,29,–,–,–,–,·,·,S1P4 antag cf=–;S1P1 antag=–
O=c1oc2ccccc2c2c1nnn2CCO,–,–,–,–,–,·,·,
O=C(COC(=O)c1ccc(Cl)nc1)Nc1ccccc1OC(F)F,–,–,–,–,–,·,·,
COC(=O)c1[nH]c2ccc(C)cc2c1NC(=O)C(C)N1CCN(C2CCCCC2)CC1 (configuration not stated),–,–,–,–,–,·,·,
N=c1n(CCN2CCCC2)c2ccccc2n1CC(O)c1ccc(Cl)c(Cl)c1 (configuration not stated),38,55,–,–,100,–,–,S1P4 antag cf=71;S1P1 antag=60
Cc1cc(Cl)c(S(=O)(=O)N2CCCC2)cc1OCC(N)=O,–,–,·,–,–,·,·,
CSc1nc(N)c(C#N)c(-c2ccc(Cl)cc2)c1C#N,–,11.2,–,–,–,–,–,
CCc1ccc(NC(=O)N(CCN2CCOCC2)C2CCN(C(C)=O)CC2)cc1,–,16.2,–,–,–,–,–,
O=C(Nc1ccc([N+](=O)[O-])cc1)c1cc(-c2ccccn2)nc2c(Cl)cccc12,–,–,–,–,–,·,·,
COCCCNC(=O)/C=C1\Sc2ccccc2N(Cc2ccccc2F)C1=O,66,–,–,–,–,·,·,S1P4 antag cf=–;S1P1 antag=–
CC1CCCCN1CC(=O)c1c(N)n(Cc2ccccc2)c(=O)n(C)c1=O (configuration not stated),–,–,–,–,–,·,·,
O=[N+]([O-])c1ccc(N/N=C/c2c[nH]c3ccccc23)cc1,37,–,–,·,98,·,·,L major 1uM=–;S1P4 antag cf=50;S1P1 antag=78
C=C(C)c1cccc(C(C)(C)NC(=O)N(C)C2CCN(C)CC2)c1,–,–,–,–,97.7,·,·,L major 1uM=–
O=C(OCn1ncc(Br)c(Br)c1=O)c1ccc(F)cc1,78,–,–,·,100,·,·,S1P4 antag cf=117;S1P1 antag=47
O=C(O)CCC(=O)N1CC=C(c2ccccc2)CC1,–,–,–,·,63,·,·,L major 1uM=–
CCOC(=O)C1CCCN(S(=O)(=O)c2ccc(Br)s2)C1 (configuration not stated),–,–,–,–,–,·,·,
Cc1ccc(NC(=O)c2ccc(N/N=C/c3cccc(O)c3)c([N+](=O)[O-])c2)cc1,–,14.4,–,·,–,–,–,
CN(C)CCNc1c2c(c(C#N)c3nc4ccccc4n13)CCCC2,–,–,–,–,53.7,·,·,L major 1uM=–
COc1cc(NC(=O)c2cc(CC(C)C)on2)c(OC)cc1Cl,33,–,–,–,–,·,·,S1P4 antag cf=–;S1P1 antag=–
Cc1ccc(C)c(OCC(=O)Nc2ccc3c(c2)OCO3)c1C,30,–,–,–,–,·,·,S1P4 antag cf=–;S1P1 antag=–
COc1ccc(C2C(=O)N(C3CCCCC3)CC(=O)N2Cc2ccc3c(c2)OCO3)cc1 (configuration not stated),–,–,–,·,91.1,·,·,L major 1uM=–
C#CCSc1nsc(SCC#C)c1C#N,–,–,–,–,94.4,·,·,L major 1uM=–
Nc1ccc(C2CCCc3nonc32)c2nonc12 (configuration not stated),43,–,–,–,–,·,·,S1P4 antag cf=–;S1P1 antag=–
COc1ccc(CNC(=S)NC2CCCC2)cc1,–,11.5,–,–,–,–,–,
O=C(O)CCCCCN1C(=O)/C(=C\c2cn(-c3ccccc3)nc2-c2cccs2)SC1=S,–,–,–,–,·,·,·,
SMILES,S1P4 antagonist,S1P4 agonist,Mdm2 ligase inh,S1P3 antag,L major viab,S1P4 ag conf,S1P1 agonist,others
Cc1ccc(C(=O)COC(=O)CCCC(=O)Nc2cc(C(F)(F)F)ccc2Cl)cc1C,–,–,–,–,–,·,·,
O=S(=O)(Nc1cccc(-c2cn3cccnc3n2)c1)c1ccc(-c2ccccc2)cc1,–,–,–,·,–,·,·,
Cc1ccc(N2C(=O)C(Cl)=C(NCc3ccccc3)C2=O)c(C)c1,–,–,–,·,–,·,·,
COc1ccc(NC(=O)CSc2nc3ccccc3n2-c2ccccc2)c([N+](=O)[O-])c1,–,44.5,–,–,69.9,–,–,
CCCCN1C(=O)/C(=C2/Sc3ccccc3N2C)S/C1=N\c1ncn[nH]1,–,–,–,–,–,·,·,
COC(=O)CCC(=O)NC(=S)Nc1ccc(S(=O)(=O)N2CCCC2)cc1,–,–,–,–,–,·,·,
O=C(NCC1COc2ccccc2O1)Nc1ccccc1F (configuration not stated),–,–,–,–,–,·,·,
Cc1cc2c(c(N3CCOCC3)n1)C(=O)OC2,35,–,–,·,–,·,·,S1P4 antag cf=–;S1P1 antag=–
CS(=O)(=O)N(CC(=O)Nc1ccc(F)c(F)c1)c1cccc([N+](=O)[O-])c1,–,–,–,–,–,·,·,
Cc1c([N+](=O)[O-])c(C/C=N/O)nn1C,–,–,–,–,·,·,·,
COC(=O)c1cc(NC(=O)C2CC(=O)NC(=NCc3ccc(OC)cc3)S2)cc(C(=O)OC)c1 (configuration not stated),–,–,–,–,–,·,·,
Cc1ccc2nsnc2c1S(=O)(=O)N1CCOCC1,–,–,–,·,–,·,·,
O=C(CNC(=O)C12CC3CC(CC(C3)C1)C2)N1CCN(S(=O)(=O)/C=C/c2ccccc2)CC1,–,–,–,–,–,·,·,
Nc1nc(-c2ccc3c(c2)CCO3)cs1,–,–,–,–,–,·,·,
C=CCn1c(=N)c(C(=O)NCCCOC)cc2c(=O)n3cc(C)ccc3nc21,–,12,–,–,–,–,–,
CC(=O)Nc1ccc(S(=O)(=O)n2nc(-c3ccc(C)cc3)nc2N)cc1,–,20.5,–,–,–,–,–,
CCO/C([O-])=N/c1sn[n+](C)c1C,–,–,–,–,·,·,·,
Cc1ccc(-n2nnnc2Sc2ccc(S(=O)(=O)NCCN(C)C)cc2[N+](=O)[O-])cc1,49,–,–,–,100,·,·,S1P4 antag cf=68;S1P1 antag=59
Cc1cccc(N2CCN(C(=O)Cn3sc4nc(C)cc(C)c4c3=O)CC2C)c1 (configuration not stated),–,–,–,–,–,·,·,
Cn1c(=O)n(CCN2CCOCC2)c(=O)c2c1nc1n2CCN1c1ccccc1,–,–,·,–,–,·,·,
CS(=O)(=O)N1CCN=C1SCc1ccc([N+](=O)[O-])cc1,–,–,–,–,–,·,·,
Clc1ccc(OCCSc2ncccn2)c(Br)c1,–,–,–,–,–,·,·,
CC(=O)c1cc2ccc(O)cc2oc1=O,–,104.2,–,–,·,44.7,66.0,
CC(=O)OC(C(=O)N1CCN(c2ccc(F)cc2)CC1)c1ccccc1 (configuration not stated),–,–,–,·,–,·,·,
CC1CCCC(C)N1C(=O)CSc1nnnn1Cc1ccccc1 (configuration not stated),92,–,–,–,–,·,·,S1P4 antag cf=–;S1P1 antag=–
Cn1c(CN2CCCCC2)nc2cc(NC(=O)c3cccs3)ccc21,–,–,–,–,–,·,·,
C=CCn1c(=N)c(C(=O)NCCCOC)cc2c(=O)n3ccccc3nc21,–,11,–,–,–,–,–,
CCCCCCCCCCSc1n[nH]c(N)n1,–,–,–,–,–,·,·,
COc1cccc(CNC(=O)C2CCCN(S(=O)(=O)c3c(C)[nH]c(=O)[nH]c3=O)C2)c1 (configuration not stated),–,–,–,·,–,·,·,
Cc1cccc(CN2C(=O)N/C(=C/c3ccc(C)s3)C2=O)c1,–,–,–,·,–,·,·,

# Screens (PubChem)
